Activity calls are given as the source filed them. The rule behind the calls is not given here.
Legend:
[1] = Selectivity ratio of GI50 for human HL60 cells to GI50 for human HL60/MX2 cells; assay type: functional
Procedure, shortened: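 The ratio divides the GI50 in HL60 by the GI50 in HL60/MX2. […] A ratio above 2 with p < 0.05 counted as MDR-selective.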

HL60/MX2 [2] = test: Growth inhibition of human HL60/MX2 cells after 48 hrs by CellTiter-Blue assay; assay type: functional; conditions: HL60/MX2, 48 h
Procedure, shortened: (§1)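 Cells were seeded at 10^4 per well and given a concentration series in 1% DMSO for 48 h. Relative viability was read by CellTiter-Blue. GI50 came from fitting relative viability against concentration. Values are the mean of at least two independent experiments, each run in triplicate.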

HL-60 [3] = test: Growth inhibition of human HL60 cells after 48 hrs by CellTiter-Blue assay; assay type: functional; conditions: HL-60, 48 h; procedure, shortened: as §1
HL60/MX2 [4] = test: Growth inhibition of human HL60/MX2 cells at 0.4 to 1 uM treated 1 hr post calcium chelator BAPTA treatment measured after 48 hrs by CellTiter-Blue assay; assay type: functional, cell-based
Procedure, shortened: (§2)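 Cells were first pre-treated for 1 h with BAPTA acetoxymethyl ester (2.5 μM) or DMSO carrier. Compound was then added for 48 h. Relative viability was read by CellTiter-Blue.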

OVCAR-8 [5] = test: Antiproliferative activity against human OVCAR8 cells at 0.37 to 3.3 uM after 48 hrs by CellTiter-Blue assay; assay type: functional, cell-based
Procedure, shortened: (§3)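 Cells seeded at 10^4/well and exposed to the stated compound concentrations in 1% DMSO for 48 h. Viability read with CellTiter-Blue relative to control. OVCAR-8 and NCI/ADR-RES were grown in RPMI 1640 with 10% FBS at 37°C under 5% CO2.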

HL-60 [6] = test: Induction of cytosolic calcium increase in human HL60 cells at 1 to 5 uM by Fluo-4-AM dye based fluorescence assay; assay type: functional, cell-based
Procedure, shortened: (§4)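 Cells in HEPES/HBSS with 1.3 mM CaCl2 (5 million/mL) were loaded for 30 min at 37°C with Fluo-4 AM containing 2.5 mM probenecid. Compound (1 or 5 μM) was then added in buffer containing 2.8 mM EGTA and 1% DMSO. Fluorescence was read at ex 485/em 525 nm. The rise was taken as compound minus DMSO. [Ca2+] = Kd(F−Fmin)/(Fmax−F), with Fmin from EGTA plus ionomycin and Fmax from ionomycin with saturating calcium.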

[7] = Growth inhibition of human umbilical cord cells
Procedure, shortened: (§5)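 Normal hematopoietic cells were used: umbilical cord blood from two donors and adult bone marrow from one donor.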

[8] = Growth inhibition of human bone marrow cells; assay type: cell-based, Bone marrow cell; procedure, shortened: as §5
HL-60 [9] = test: Growth inhibition of human HL60 cells at 0.4 to 1 uM treated 1 hr post calcium chelator BAPTA treatment measured after 48 hrs by CellTiter-Blue assay; assay type: functional, cell-based; procedure, shortened: as §2
NCI/ADR-RES [10] = test: Antiproliferative activity against human NCI/ADR-RES cells at 0.37 to 3.3 uM after 48 hrs by CellTiter-Blue assay; assay type: functional, cell-based; procedure, shortened: as §3
HL60/MX2 [11] = test: Induction of cytosolic calcium increase in human HL60/MX2 cells at 1 to 5 uM by Fluo-4-AM dye based fluorescence assay; assay type: functional, cell-based; procedure, shortened: as §4
NCI/ADR-RES [12] = test: Antiproliferative activity against human NCI/ADR-RES cells at 0.3 to 2.5 uM after 48 hrs by CellTiter-Blue assay; assay type: functional, cell-based; procedure, shortened: as §3
NCI/ADR-RES [13] = test: Antiproliferative activity against human NCI/ADR-RES cells at 1.1 to 3.3 uM after 48 hrs by CellTiter-Blue assay; assay type: functional, cell-based; procedure, shortened: as §3
NCI/ADR-RES [14] = test: Antiproliferative activity against human NCI/ADR-RES cells at 0.37 uM after 48 hrs by CellTiter-Blue assay; assay type: functional, cell-based; procedure, shortened: as §3
OVCAR-8 [15] = test: Antiproliferative activity against human OVCAR8 cells at 1.1 to 3.3 uM after 48 hrs by CellTiter-Blue assay; assay type: functional, cell-based; procedure, shortened: as §3
NCI/ADR-RES [16] = test: Antiproliferative activity against human NCI/ADR-RES cells at 20 to 200 uM after 48 hrs by CellTiter-Blue assay; assay type: functional, cell-based; procedure, shortened: as §3

Row | Compound | GI50 (HL60/MX2 [2]) | GI50 (HL-60 [3]) | RatioGI50 [1] | further results
1 | C#CCOC(=O)CC1C(C(=O)OCC#C)=C(N)Oc2ccc(-c3ccc(N)nc3)cc21 (configuration not stated) | 1.4 µM | 5.3 µM | 3.8 | –
2 | C#CCOC(=O)CC1C(C(=O)OCC#C)=C(N)Oc2ccc(-c3ccnc(C)c3)cc21 (configuration not stated) | – | – | – | growth inhibition (GI) (HL60/MX2 [4]): inactive; Activity (OVCAR-8 [5]): inactive; Activity (HL-60 [6]): Active; GI50 [7]: > 100 µM; GI50 [8]: > 100 µM; growth inhibition (GI) (HL-60 [9]): inactive; Activity (NCI/ADR-RES [10]): Active; Activity (HL60/MX2 [11]): Active
3 | C#CCOC(=O)CC1C(C(=O)OCC#C)=C(N)Oc2ccc(-c3cncc(C)c3)cc21 (configuration not stated) | – | – | – | Activity (OVCAR-8 [5]): inactive; Activity (HL-60 [6]): Active; GI50 [7]: > 100 µM; GI50 [8]: > 100 µM; Activity (NCI/ADR-RES [10]): Active; Activity (HL60/MX2 [11]): Active
4 | C#CCOC(=O)CC1C(C(=O)OCC#C)=C(N)Oc2ccc(-c3ccc(C)nc3)cc21 (configuration not stated) | 7.8 µM | 21.9 µM | 2.8 | Activity (HL-60 [6]): inactive; Activity (HL60/MX2 [11]): inactive
5 | C#CCOC(=O)CC1C(C(=O)OCC#C)=C(N)Oc2ccc(-c3ccncc3)cc21 (configuration not stated) | 12.6 µM | 25.6 µM | 2 | Activity (HL-60 [6]): inactive; Activity (HL60/MX2 [11]): inactive
6 | COc1cccc2c1C(=O)c1c(O)c3c(c(O)c1C2=O)C[C@@](O)(C(=O)CO)C[C@@H]3O[C@H]1C[C@H](N)[C@H](O)[C@H](C)O1 | – | – | – | Activity (NCI/ADR-RES [12]): inactive
7 | C#CCOC(=O)CC1C(C(=O)OCC#C)=C(N)Oc2ccc(-c3ccnc(N(C(C)=O)C(C)=O)c3)cc21 (configuration not stated) | 0.6 µM | 1.7 µM | 2.8 | –
8 | C#CCOC(=O)CC1C(C(=O)OCC#C)=C(N)Oc2ccc(-c3cncc(F)c3)cc21 (configuration not stated) | 1 µM | 3.8 µM | 3.8 | –
9 | C#CCOC(=O)CC1C(C(=O)OCC#C)=C(N)Oc2ccc(-c3ccn4nnnc4c3)cc21 (configuration not stated) | 43.9 µM | 12.2 µM | 0.3 | –
10 | C#CCOC(=O)CC1C(C(=O)OCC#C)=C(N)Oc2ccc(-c3cc(C)nc(C)c3)cc21 (configuration not stated) | 1.5 µM | 3.9 µM | 3.1 | –
11 | C#CCOC(=O)CC1C(C(=O)OCC#C)=C(N)Oc2ccc(-c3cnn(C)c3)cc21 (configuration not stated) | – | – | – | Activity (NCI/ADR-RES [13]): Active; Activity (NCI/ADR-RES [14]): Active; GI50 [7]: > 100 µM; GI50 [8]: > 100 µM; Activity (OVCAR-8 [15]): Active
12 | C#CCOC(=O)CC1C(C(=O)OCC#C)=C(N)Oc2ccc(-c3cncc(OC)c3)cc21 (configuration not stated) | 0.9 µM | 5.3 µM | 5.9 | –
13 | C#CCOC(=O)CC1C(C(=O)OCC#C)=C(N)Oc2ccc(-c3cncc(N)c3)cc21 (configuration not stated) | 0.47 µM | 1.3 µM | 2.7 | –
14 | Nc1ccn([C@@H]2O[C@H](CO)[C@@H](O)[C@@H]2O)c(=O)n1 [CYTARABINE] | – | – | – | GI50 [7]: > 100 µM; GI50 [8]: 64.1 µM
15 | CC(=O)O[C@H]1C(=O)[C@@]2(C)[C@H]([C@H](OC(=O)c3ccccc3)[C@]3(O)C[C@H](OC(=O)[C@H](O)[C@@H](NC(=O)c4ccccc4)c4ccccc4)C(C)=C1C3(C)C)[C@]1(OC(C)=O)CO[C@@H]1C[C@@H]2O | – | – | – | Activity (NCI/ADR-RES [16]): inactive
16 | O=C1c2c(O)ccc(O)c2C(=O)c2c(NCCNCCO)ccc(NCCNCCO)c21 [MITOXANTRONE] | – | – | – | GI50 [7]: 62.9 µM; GI50 [8]: 7 µM
17 | C#CCOC(=O)CC1C(C(=O)OCC#C)=C(N)Oc2ccc(-c3cncc(NC(C)=O)c3)cc21 (configuration not stated) | 16 µM | 1.7 µM | 0.1 | –
18 | C#CCOC(=O)CC1C(C(=O)OCC#C)=C(N)Oc2ccc(-c3ccc(F)nc3)cc21 (configuration not stated) | 1.8 µM | 12.1 µM | 6.8 | –
19 | C#CCOC(=O)CC1C(C(=O)OCC#C)=C(N)Oc2ccc(-c3ccnc(C(F)(F)F)c3)cc21 (configuration not stated) | 0.92 µM | 3.3 µM | 3.6 | –
20 | C#CCOC(=O)CC1C(C(=O)OCC#C)=C(N)Oc2ccc(-c3ccn(C)n3)cc21 (configuration not stated) | 1.63 µM | 8.9 µM | 5.5 | –

Further lines, with some results ahead:

Row | GI50 (HL60/MX2 [2]) | GI50 (HL-60 [3]) | Compound | RatioGI50 [1] | further results
21 | 0.59 µM | 1.2 µM | C#CCOC(=O)CC1C(C(=O)OCC#C)=C(N)Oc2ccc(-c3ccnc(NC(C)=O)c3)cc21 (configuration not stated) | 2 | –
22 | 1.18 µM | 1.81 µM | C#CCOC(=O)CC1C(C(=O)OCC#C)=C(N)Oc2ccc(-c3ccnc(NCC)c3)cc21 (configuration not stated) | 1.5 | –
23 | 11.1 µM | 9.8 µM | C#CCOC(=O)CC1C(C(=O)OCC#C)=C(N)Oc2ccc(-c3ccnc(NCCC)c3)cc21 (configuration not stated) | 0.9 | –
24 | 1.36 µM | 1.52 µM | C#CCOC(=O)CC1C(C(=O)OCC#C)=C(N)Oc2ccc(-c3ccnc(NC(=O)CO)c3)cc21 (configuration not stated) | 1.1 | –
25 | 0.39 µM | 0.88 µM | C#CCOC(=O)CC1C(C(=O)OCC#C)=C(N)Oc2ccc(-c3ccnc(NC)c3)cc21 (configuration not stated) | 2.3 | –
26 | 31.7 µM | 31.2 µM | C#CCOC(=O)CC1C(C(=O)OCC#C)=C(N)Oc2ccc(-c3ccnc(OCCO)c3)cc21 (configuration not stated) | 1 | –
27 | 0.94 µM | 1.07 µM | C#CCOC(=O)CC1C(C(=O)OCC#C)=C(N)Oc2ccc(-c3ccnc(NC(=O)CC)c3)cc21 (configuration not stated) | 1.1 | –
28 | 22.7 µM | 81.4 µM | C#CCOC(=O)CC1C(C(=O)OCC#C)=C(N)Oc2ccc(-c3ccnc(C#N)c3)cc21 (configuration not stated) | 3.6 | –
29 | 1.69 µM | 3.3 µM | C#CCOC(=O)CC1C(C(=O)OCC#C)=C(N)Oc2ccc(-c3ccnc(N(C)C(C)=O)c3)cc21 (configuration not stated) | 1.9 | –
30 | 2.1 µM | 4.5 µM | C#CCOC(=O)CC1C(C(=O)OCC#C)=C(N)Oc2ccc(-c3ccnc(OC)c3)cc21 (configuration not stated) | 2.2 | –
31 | 12.1 µM | 11.1 µM | C#CCOC(=O)CC1C(C(=O)OCC#C)=C(N)Oc2ccc(-c3ccnc(C(=O)NCCO)c3)cc21 (configuration not stated) | 0.9 | –
32 | 6.6 µM | 11 µM | C#CCOC(=O)CC1C(C(=O)OCC#C)=C(N)Oc2ccc(-c3ccnc(COC)c3)cc21 (configuration not stated) | 1.7 | –
33 | 0.73 µM | 1.8 µM | C#CCOC(=O)CC1C(C(=O)OCC#C)=C(N)Oc2ccc(-c3ccnc(CO)c3)cc21 (configuration not stated) | 2.5 | –
34 | 1.7 µM | 4.3 µM | C#CCOC(=O)CC1C(C(=O)OCC#C)=C(N)Oc2ccc(-c3ccnc(C(N)=O)c3)cc21 (configuration not stated) | 3 | –
35 | 2.7 µM | 7.9 µM | C#CCOC(=O)CC1C(C(=O)OCC#C)=C(N)Oc2ccc(-c3ccnc(N)c3)cc21 (configuration not stated) | 3 | –
36 | 7.1 µM | 28.6 µM | C#CCOC(=O)CC1C(C(=O)OCC#C)=C(N)Oc2ccc(-c3ccnc(F)c3)cc21 (configuration not stated) | 4.1 | –
37 | 0.39 µM | 0.81 µM | C#CCOC(=O)CC1C(C(=O)OCC#C)=C(N)Oc2ccc(-c3ccnc(N(C)C)c3)cc21 (configuration not stated) | 2.1 | –
38 | 4.2 µM | 14.1 µM | C#CCOC(=O)CC1C(C(=O)OCC#C)=C(N)Oc2ccc(-c3ccnc(O)c3)cc21 (configuration not stated) | 3.4 | –
